Screening data (PubChem)
CHO parental Ca – counter-screen for OX1R antagonists: effect in parental CHO cells; hit rate 0.63% among 330,000; parental CHO-K1, ATP-induced calcium, Fluo-8 fluorescence; inhibition, % at 5.6 µM; AID 463079;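 active = inhibition above that plate's mean sample inhibition plus 3 SD, cut at about 26% in these data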
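Material: parental CHO cells / Compound: single nominal dose of 5.6 µM per compound / Signal: Fluo-8 fluorescence / Replicates: singlicate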
TAAR1 antagonist – antagonists of human TAAR1; CHO RD-HGA16 TAAR1, Fluo-8 calcium fluorescence, antagonist; inhibition, % at 3 µM; hit rate 1.5% among 360,000;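 active = inhibition above a per-plate cutoff, the mean inhibition of test compounds on that plate plus 3 SD, cut at about 49% in these data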
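Test system: RD-HGA16 CHO cells with stable hTAAR1 and Gα16 / Probe or stimulus: EC80 β-phenethylamine stimulus / Times: seeding 17-24 h prior, 75-min 37 °C, 30-min RT dye loading / Detection: Fluo-8 calcium-sensitive fluorescence / Read-out basis: % inhibition scaled between DMSO and EC80 PEA controls / Repeats: singlicate, one well per test compound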
OX1R antag-1 – blocks the human orexin 1 receptor. O43613. OX1R-expressing cells, FRET antagonist read-out. inhibition, % at 6.6 µM. hit rate 1.8% among 330,000; in the data active = inhibition mostly above about 38%, no sharp cut-off; inactive = mostly below about 40%
Target sequence (O43613 whole entry, looked up): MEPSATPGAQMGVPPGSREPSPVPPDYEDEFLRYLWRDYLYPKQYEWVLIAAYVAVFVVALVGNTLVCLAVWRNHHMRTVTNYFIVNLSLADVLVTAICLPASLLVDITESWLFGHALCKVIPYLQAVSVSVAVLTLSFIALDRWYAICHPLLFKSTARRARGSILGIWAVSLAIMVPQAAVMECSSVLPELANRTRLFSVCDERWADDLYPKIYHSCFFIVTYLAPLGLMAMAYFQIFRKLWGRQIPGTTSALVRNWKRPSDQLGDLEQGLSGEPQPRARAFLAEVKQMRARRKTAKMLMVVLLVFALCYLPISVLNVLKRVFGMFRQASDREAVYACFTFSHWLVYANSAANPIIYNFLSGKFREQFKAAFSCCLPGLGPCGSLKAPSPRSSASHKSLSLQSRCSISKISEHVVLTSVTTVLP
TAAR1 ag – human TAAR1 agonism. Q96RJ0. AID 624467. activation, % at 3 µM. CHO RD-HGA16 TAAR1, Fluo-8 calcium fluorescence; vehicle wells 0%, saturating PEA agonist 100%. hit rate 0.99% among 360,000;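 active = activation above the mean activation of all test compounds in the run plus 3 SD, cut at about 38% in these data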
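test system = CHO RD-HGA16 cells carrying human TAAR1 plus Gα16 | schedule = 17-24 h seeding, 75 min 37 °C dye, 30 min RT | compound dosing = 3 µM single concentration | control set = DMSO and PEA EC100 | replicates = n 1 | signal = Fluo-8 fluorescence, 5 s baseline then 140 s kinetic read | measure = percent activation vs PEA EC100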
OX1R antag-2 – antagonists of human orexin 1 receptor; O43613; CHO/OX1R cells, Fluo-8 calcium fluorescence, orexin A; inhibition, % at 5 µM; hit rate 0.43% among 330,000; AID 434989;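 active = inhibition above its plate's threshold, mean inhibition of all tested compounds on the plate plus 3 SD, cut at about 37% in these data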
GalR3 antagonist – human GalR3 antagonism | hit rate 0.44% among 360,000 | O60755 | AID 651719 | HEK293 GalR3-CNG cAMP membrane potential fluorescence; galR3 body fused to GalR1 C-terminus | inhibition, % at 3 µM;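 active = inhibition above the screen-wide average plus 3 SD, cut at about 13% in these data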;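 note: forskolin and galanin both at EC90 stimulate the cells; cAMP rise reported by CNG channel membrane potential dye signal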
TAAR1 ag confirm – human TAAR1 agonism, confirmed; shares compounds with TAAR1 ag; CHO RD-HGA16 TAAR1, Fluo-8 calcium fluorescence; scaled: DMSO 0%, maximal phenethylamine 100%; activation, % at 3 µM; hit rate 82% among 2,400; AID 651783;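 active = activation above a cutoff set at the run's mean compound activation plus 3 SD, cut at about 39% in these data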
Ga16 ag counter – counter-screen for TAAR1 agonists: nonselective agonists in parental cells. shares compounds with TAAR1 ag. CHO-Ga16 parental, Fluo-8 calcium fluorescence; normalized to maximal ATP response, DMSO zero. activation, % at 3 µM. hit rate 50% among 2,400;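 active = activation above the run cutoff, the mean activation over all tested wells plus 3 SD, cut at about 12% in these data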
TAAR1 desens – counter-screen for human TAAR1 agonists: agonists that desensitize TAAR1 | inhibition, % at 3 µM | hit rate 46% among 2,400 | shares compounds with TAAR1 ag | CHO RD-HGA16 hTAAR1, Fluo-8 calcium, beta-PEA response inhibition;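 active = inhibition above the run cutoff, the mean inhibition of all test compounds plus 3 SD, cut at about 49% in these data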;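 note: beta-PEA stimulus applied at its EC80; loss of beta-PEA calcium signal after compound pretreatment read as receptor desensitization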
Ga16 nonsel ant – nonselective Ga16 antagonism, counter-screen. CHO-Ga16 ATP-induced calcium, Fluo-8 fluorescence. AID 651952. shares compounds with TAAR1 ag. inhibition, % at 3 µM. hit rate 39% among 2,400;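 active = inhibition above the plate's mean compound inhibition plus 3 SD, computed per plate, cut at about 22% in these data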
Numbers stand for hits; - = inactive; . = no result shown. The list is not random: actives were taken first. Their share in the collection is about 4.2%.

SMILES | CHO parental Ca | TAAR1 antagonist | OX1R antag-1 | TAAR1 ag | OX1R antag-2 | GalR3 antagonist | TAAR1 ag confirm | Ga16 ag counter | TAAR1 desens | Ga16 nonsel ant
COc1ccc2c(c1)CC/C(=C\Nc1ccc3c(c1)OCO3)C2=O | - | - | - | - | - | - | . | . | . | .
CCOc1ccc(NC(=O)N2CCC(c3nc4ccccc4[nH]3)CC2)cc1 | - | - | - | - | - | - | . | . | . | .
O=C(Nc1ccccc1)Nc1ccc(Oc2cccnc2)nc1 | - | - | - | 67 | - | - | 90 | 12 | 80 | -
CCCc1c2ccccc2nc2ccccc12 | - | - | - | 70 | - | - | - | - | - | -
Cc1cc(/C=N/Nc2ncnc(N)c2[N+](=O)[O-])c(C)n1-c1ccccc1 | - | - | 51 | 73 | - | - | 120 | 49 | 83 | -
c1ccc(CC2=NCCN2)cc1 | - | 63 | - | 75 | - | - | 92 | - | 76 | -
COc1cccc(CNC(=O)Cn2ccc3cc(S(=O)(=O)N4CCCC4)ccc32)c1 | - | - | - | - | - | - | . | . | . | .
CC(C)c1c(C(=O)N/N=C2\CCc3ccccc32)nnn1-c1nonc1N | - | - | - | 62 | - | - | 53 | 16 | - | -
CCOc1cc(/C=C2/C(=O)NN(c3cccc(Cl)c3)C2=O)ccc1O | - | - | - | 53 | - | - | 62 | 18 | - | -
O=c1[nH]c(=O)n(C(c2ccccc2)c2ccccc2)cc1Br | - | - | - | - | - | - | . | . | . | .
CCCn1c(SCC(=O)N2CCc3ccccc3C2)nc(O)cc1=O | - | . | - | . | - | - | . | - | . | -
COc1cccc(CN2CCNC(=O)C2CC(=O)N2CCOc3ccccc3C2)c1OC (stereo not drawn) | - | - | - | 66.2 | - | - | 72.7 | - | - | -
CC(C)(C)CN1CCNC(=O)C1CC(=O)N1CCOc2ccccc2C1 (stereo not drawn) | - | - | - | 59.3 | - | - | 54.1 | - | - | -
O=C(Nc1ccc(F)cc1)Nc1cccnc1 | . | - | . | 64 | . | - | 81 | - | - | -
CCCn1c(SCC(=O)Nc2ccc3c(c2)OCCO3)nnc1-c1ccco1 | - | - | - | - | - | - | . | . | . | .
Cc1cccn2c(CNCCc3ccccn3)c(C(=O)N3CCOCC3)nc12 | - | - | - | 49 | - | - | 68 | - | - | -
CC(=O)Nc1ccccc1C(=O)C(=O)Nc1cccc(F)c1 | - | - | - | - | - | - | . | . | . | .
CCS(=O)(=O)c1ccc(O)c(NC(=O)Nc2ccccc2)c1 | - | - | - | - | - | - | . | . | . | .
CCN(CC)c1nc(N2CCOCC2)nc2ccccc12 | - | - | - | - | - | - | . | . | . | .
CCCCN(C)c1c(C)nc2ccc(C(=O)Nc3ccc(OC)c(OC)c3)cn12 | . | - | . | 63 | . | - | 85 | 48 | - | -
Cc1ccc(C(=O)N(c2ccccc2)C2CC(C)N(C(=O)c3ccco3)c3ccccc32)cc1 (stereo not drawn) | - | - | - | - | - | - | . | . | . | .
Nc1nnc(SCC(=O)OCC(=O)Nc2ccc(Br)cc2F)s1 | - | - | - | - | - | - | . | . | . | .
Cc1cc(C)c(C#N)c(SCC(=O)c2cc(C)n(CCc3ccccc3)c2C)n1 | 46 | 52 | - | 91 | - | - | 93 | - | 100 | -
OC(COc1c(F)cc(Br)cc1F)CN1CCc2ccccc2C1 (stereo not drawn) | - | - | - | 55 | - | - | 66 | - | - | -
